Data: ChEMBL document CHEMBL4706726, “Glucosamine and Its Analogues as Modulators of Amyloid-β Toxicity” (ACS Med Chem Lett, 2021)
Active and inactive are the calls of the source. The rule behind the calls is not given here.

Columns and labels:
[1] = target: Amyloid-beta precursor protein (Homo sapiens) (UniProt P05067); assay: Modulation of human amyloid beta (1 to 42) supramolecular assembly assessed as elongation of amyloid beta42 fibrils at <50 mM measured for 10 days by ThT dye based fluorescence spectrophotometry; conditions: filed as modulator, dose mM <50, time 10.0 day
Chain of Amyloid-beta precursor protein (Homo sapiens) (P05067 whole entry): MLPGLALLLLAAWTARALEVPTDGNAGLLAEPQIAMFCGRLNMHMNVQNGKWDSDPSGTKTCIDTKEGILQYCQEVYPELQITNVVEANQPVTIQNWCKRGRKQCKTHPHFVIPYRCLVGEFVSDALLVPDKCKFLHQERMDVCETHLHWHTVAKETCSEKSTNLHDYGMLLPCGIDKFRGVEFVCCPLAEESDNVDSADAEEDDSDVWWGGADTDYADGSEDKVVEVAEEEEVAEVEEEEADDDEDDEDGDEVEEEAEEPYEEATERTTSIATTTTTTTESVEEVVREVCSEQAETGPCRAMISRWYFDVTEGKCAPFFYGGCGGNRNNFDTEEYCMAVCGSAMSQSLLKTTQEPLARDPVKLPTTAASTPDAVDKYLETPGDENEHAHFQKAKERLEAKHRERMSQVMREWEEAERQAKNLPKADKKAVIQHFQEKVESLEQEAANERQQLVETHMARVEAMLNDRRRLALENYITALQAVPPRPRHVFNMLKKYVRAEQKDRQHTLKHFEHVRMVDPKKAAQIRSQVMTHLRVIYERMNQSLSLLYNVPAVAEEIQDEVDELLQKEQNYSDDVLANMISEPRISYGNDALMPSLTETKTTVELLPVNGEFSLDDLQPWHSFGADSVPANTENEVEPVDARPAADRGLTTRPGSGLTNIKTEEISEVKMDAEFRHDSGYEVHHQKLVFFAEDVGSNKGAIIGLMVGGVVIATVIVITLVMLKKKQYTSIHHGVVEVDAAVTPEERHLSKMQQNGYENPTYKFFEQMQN
Method in brief: (§1)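 Aβ42 aggregation kinetics followed for 10 days by thioflavin-T fluorescence, which reports parallel β-sheets. Each monosaccharide tested at several concentrations from 250 μM up to 50 mM.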

[2] = target: Amyloid-beta precursor protein (Homo sapiens) (UniProt P05067); assay: Modulation of human amyloid beta (1 to 42) supramolecular assembly assessed as elongation of amyloidbeta42 fibrils at 50 mM measured for 10 days by ThT dye based fluorescence spectrophotometry; conditions: time 10.0 day; method in brief: as §1
[3] = target: Amyloid-beta precursor protein (Homo sapiens) (UniProt P05067); assay: Modulation of human amyloid beta (1 to 42) supramolecular organization assessed as reduction in antiparallel beta-sheets characteristic of cytotoxic Abeta42 aggregates at 1 mM measured for 5 days by CD spectrometry; conditions: filed as modulator, time 5.0 day
Method in brief: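 Aβ42 secondary structure followed by circular dichroism over 1 and 5 days, with 1 mM of each monosaccharide present. Loss of antiparallel β-sheet was scored against 25 μM Aβ42 control. Error bars SD.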

SH-SY5Y [4] = assay: Cytotoxicity against human SH-SY5Y cells assessed as reduction in cell viability at 1 mM measured after 1 day by alamar blue assay; assay type: cell-based; conditions: 24 h, 1000 µM
Method in brief: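 SH-SY5Y neuroblastoma cells exposed to each monosaccharide (1 mM) under cell culture conditions without Aβ42. Viability screened for cytotoxicity.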

SH-SY5Y [5] = assay: Neuroprotective activity against Abeta-42-induced cytotoxicity in human SH-SY5Y cells assessed as increase in cell viability at 1 mM measured upto 5 days by alamar blue assay; assay type: functional, cell-based; conditions: time day <=5
Method in brief: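 SH-SY5Y cells incubated with Aβ42 plus each monosaccharide (1 mM) for 5 h, 24 h and 5 days. Cell viability measured at each time.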

[6] = target: Amyloid-beta precursor protein (Homo sapiens) (UniProt P05067); assay: Modulation of human amyloid beta (1 to 42) supramolecular organization at 0.4 mM by dynamic light scattering based analysis; conditions: filed as modulator
[7] = target: Amyloid-beta precursor protein (Homo sapiens) (UniProt P05067); assay: Modulation of human amyloid beta (1 to 42) supramolecular organization assessed as prevalence of Abeta42 fibrils with parallel beta-sheets at 1 mM incubated for 5 days by ATR-FITR analysis; conditions: time 5.0 day
[8] = target: Amyloid-beta precursor protein (Homo sapiens) (UniProt P05067); assay: Modulation of human amyloid beta (1 to 42) supramolecular organization assessed as reduction in 6E10 epitope binding site structure at 1 mM measured for 1 to 5 days by Western blot analysis; conditions: filed as modulator, time 1-5 day
Method in brief: (§2)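 Aβ42 (25 μM) incubated with monosaccharide (1 mM) for 1 or 5 days; assemblies detected by Western blot with antibody 6E10 and quantified by relative densitometry against Aβ42 alone; error bars SD.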

[9] = target: Amyloid-beta precursor protein (Homo sapiens) (UniProt P05067); assay: (§3) Modulation of amyloid beta (1 to 42) supramolecular organization in human SH-SY5Y cells assessed as inhibition of Abeta42-induced disruption of cell membrane by measuring reduction in Ca2+ influx at 1 mM incubated for 24 hrs by Fluo-3AM dye based scanning confocal fluorescence microscopy relative to control; conditions: filed as modulator
Method in brief: (§4)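 SH-SY5Y cells cultured 24 h with Aβ42 (25 μM) plus each monosaccharide (1 mM). Intracellular free Ca2+ imaged by fluorescence using Fluo3-AM […] as Ca2+ probes. Controls were cells cultured without Aβ42 and monosaccharide.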

[10] = target: Amyloid-beta precursor protein (Homo sapiens) (UniProt P05067); assay: as §3, with “[…]” for “Fluo-3AM”; conditions: filed as modulator; method in brief: as §4
[11] = target: Amyloid-beta precursor protein (Homo sapiens) (UniProt P05067); assay: Modulation of amyloid beta (1 to 42) supramolecular organization in human SH-SY5Y cells assessed as reduction in insulin resistance by measuring reduction in Abeta-42-induced IRS1 phosphorylation at Ser612 residue at 1 mM incubated for 1 hr by immunoblot analysis; assay type: cell-based; conditions: filed as modulator
Method in brief: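 SH-SY5Y cells cultured 1 h in medium with 10% FBS and no added insulin, with or without Aβ42 (25 μM) and each monosaccharide. IRS1 phosphorylation at S612 quantified by expression analysis. Parallel runs supplemented with 5 nM insulin.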

[12] = target: Amyloid-beta precursor protein (Homo sapiens) (UniProt P05067); assay: Modulation of amyloid beta (1 to 42) supramolecular organization in human SH-SY5Y cells assessed as reduction in insulin resistance by measuring increase in AKT1 phosphorylation phosphorylation at Ser473 residue at 1 mM incubated for 1 hr by immunoblot analysis; assay type: cell-based; conditions: filed as modulator
Method in brief: (§5)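 SH-SY5Y cells in medium with 10% FBS, no added insulin, cultured 1 h with Aβ42 (25 μM) with or without monosaccharide (1 mM); protein expression read by immunoblot.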

[13] = target: Amyloid-beta precursor protein (Homo sapiens) (UniProt P05067); assay: Modulation of amyloid beta (1 to 42) supramolecular organization in human SH-SY5Y cells assessed as reduction in inflammation by measuring decrease in Abeta-42-induced ANXA1 expression at 1 mM incubated for 1 hr by immunoblot analysis; assay type: cell-based; conditions: filed as modulator; method in brief: as §5
[14] = target: Amyloid-beta precursor protein (Homo sapiens) (UniProt P05067); assay: Modulation of amyloid beta (1 to 42) supramolecular organization in human SH-SY5Y cells assessed as reduction in insulin resistance by measuring reduction in Abeta-42-induced IRS1 phosphorylation at Ser612 residue at 1 mM incubated for 1 hr in presence of insulin by immunoblot analysis; assay type: cell-based; conditions: filed as modulator
Method in brief: (§6)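 SH-SY5Y cells in medium with 10% FBS plus 5 nM insulin, cultured 1 h with Aβ42 (25 μM) with or without monosaccharide (1 mM); protein expression read by immunoblot.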

[15] = target: Amyloid-beta precursor protein (Homo sapiens) (UniProt P05067); assay: Modulation of amyloid beta (1 to 42) supramolecular organization in human SH-SY5Y cells assessed as reduction in inflammation by measuring decrease in Abeta-42-induced ANXA1 expression at 1 mM incubated for 1 hr in presence of insulin by immunoblot analysis; assay type: cell-based; conditions: filed as modulator; method in brief: as §6
[16] = target: Amyloid-beta precursor protein (Homo sapiens) (UniProt P05067); assay: Modulation of amyloid beta (1 to 42) supramolecular organization in human SH-SY5Y cells assessed as reduction in AChE activity at 1 mM incubated for 1 day; assay type: cell-based; conditions: filed as modulator
Method in brief: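 SH-SY5Y neuroblastoma cells exposed to Aβ42 with monosaccharide (1 mM); cellular AChE activity read after 1 day of incubation.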

[17] = target: Amyloid-beta precursor protein (Homo sapiens) (UniProt P05067); assay: Modulation of human amyloid beta (1 to 42) supramolecular organization assessed as reduction in amount of cytotoxic Abeta42 oligomers at 1 mM measured for 1 to 5 days by Western blot analysis; conditions: filed as modulator, time 1-5 day; method in brief: as §2

Row | SMILES | Activity [1] | Activity [2] | Activity [3] | Activity (SH-SY5Y [4]) | Activity (SH-SY5Y [5]) | Activity [6] | Activity [7] | Activity [8] | inhibition [9] | inhibition [10] | Activity [11] | Activity [12] | Activity [13] | Activity [14] | Activity [15] | Activity ([7]; filed as modulator) | Activity [16] | Activity [17]
1 | N[C@@H]1[C@@H](O)[C@H](O)[C@@H](CO)O[C@H]1O | Active | inactive | Active | Non-Toxic | Active | Active | inactive | – | – | – | – | – | – | – | – | – | – | –
2 | N[C@@H]1[C@@H](O)[C@H](O)[C@@H](COP(=O)(O)O)O[C@H]1O | Active | inactive | Active | Non-Toxic | Active | Active | – | Active | Active | Active | Active | Active | Active | Active | Active | Active | – | –
3 | CC(=O)N[C@H]1C(O)O[C@H](CO)[C@@H](O)[C@@H]1O (some centres not stated) | Active | inactive | Active | Non-Toxic | Active | Active | inactive | – | – | – | Active | – | – | – | – | – | – | –
4 | N[C@@H]1[C@@H](O)[C@H](O)[C@@H](COS(=O)(=O)O)O[C@H]1O | Active | inactive | Active | Non-Toxic | Active | Active | – | Active | 41% | 60% | Active | Active | Active | Active | Active | Active | Active | Active
